Assay outcomes (PubChem BioAssay)
MT1-MMP act inh: inhibitors of human MT1-MMP activation; GFP/RFP ratio change, % at 20 µM; AID 651647; P50281; HT1080 RFP-PRO-GFP cells, GFP/RFP ratio fluorescence, overnight; percent of plate control window, DMSO zero; actives 0.061% (n = 360,000);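 active = GFP/RFP ratio change of at least 30% with cell ATP level not reduced by more than half and red fluorescence within 50% of control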
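Material – HT1080 RFP-PRO-GFP cells · Control set – DMSO wells and RFP-L50D-GFP cells · Incubation – overnight cell settling, then overnight compound exposure, 37 °C, 5% CO2 · Compound dosing – single-point 20 µM compound, 1% DMSO · Read-out – GFP/RFP fluorescence ratio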
SKN-1 inh: blocks SKN-1 activity in C. elegans; C. elegans VP596 Pgst-4::GFP/RFP ratio, acrylamide-induced, 24 h; inhibition, % at 21.8 µM; actives 0.49% (n = 360,000);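 active = interference check ratio from 0.5 to 1.5 plus GFP to RFP signal ratio inhibition reaching or exceeding a fixed threshold, cut at about 30% in these data, passing the limit was not always enough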
Tn7 DDE FP: disrupts Tn7 cyclic peptide binding to fibrin D-Dimer-E complex. inhibition, % at 8.3 µM. FP displacement of FITC-Tn7 peptide from fibrin DD(E); 0% = median of compound wells per plate. P02675. AID 720508. actives 0.13% (n = 370,000);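 active = inhibition above the mean of compounds falling within the control limits plus 3 SD of them, cut at about 14% in these data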;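 note: 0% = plate median of compound wells and 100% = 10 µM Aha-Tn7 peptide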
Target sequence (P02675 whole entry, looked up): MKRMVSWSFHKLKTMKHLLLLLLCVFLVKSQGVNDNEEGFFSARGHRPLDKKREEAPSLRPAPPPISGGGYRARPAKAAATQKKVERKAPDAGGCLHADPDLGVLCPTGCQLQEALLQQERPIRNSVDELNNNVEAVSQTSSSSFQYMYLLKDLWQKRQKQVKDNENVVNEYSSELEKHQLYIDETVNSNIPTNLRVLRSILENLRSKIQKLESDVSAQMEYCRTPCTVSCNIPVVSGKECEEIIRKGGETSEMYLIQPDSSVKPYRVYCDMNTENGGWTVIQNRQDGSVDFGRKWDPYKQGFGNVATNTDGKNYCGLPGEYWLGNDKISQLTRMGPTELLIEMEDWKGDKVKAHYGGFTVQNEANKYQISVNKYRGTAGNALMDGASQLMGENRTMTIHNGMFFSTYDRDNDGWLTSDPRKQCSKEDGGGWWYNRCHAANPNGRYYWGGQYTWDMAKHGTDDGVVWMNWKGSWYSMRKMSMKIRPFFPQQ
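Assay system: human fibrin DD(E). Input: DD(E) 2 µM final. Medium: Tris buffer with calcium and detergent, pH 7.8. Compound dosing: single point at 8.3 µM. Timing: 10 min plus 3 h, room temperature. Technique: fluorescence polarization of the labelled Tn7 tracer. Read-out: percent inhibition. Replicates: singlicate testing.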
Neddylation inh: blocks human cullin neddylation. P61081+Q13564. TR-FRET cullin neddylation, biochemical. calls only at 25 µM. actives 0.58% (n = 360,000); in the data active = inhibition above about 36%
DDE Tn6 FP inh: DD(E)-Tn6 binding inhibition, primary FP screen | actives 0.21% (n = 370,000) | inhibition, % at 8.3 µM | Fibrin DD(E) TRITC-Tn6 fluorescence polarization displacement | AID 720509 | P02675;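 active = inhibition above a per-campaign cutoff: mean of compounds within control limits plus 3 SD, cut at about 15% in these data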;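 note: 0% = median of all compound wells on the plate and 100% = blocking peptide control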
proKLK7 act: activators of human kallikrein-7 zymogen; purified proKLK7, EDANS-DABCYL substrate fluorescence; 100% is mature enzyme control, 0% vehicle; activation, % at 7 µM; P49862; AID 652039; actives 0.9% (n = 370,000);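 active = activation above the mean of all tested compounds plus 3 SD, computed per campaign excluding outliers beyond control limits, cut at about 13% in these data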
MT1-MMP act val: validation of inhibitors of human MT1-MMP activation; shares compounds with MT1-MMP act inh; HT1080 RFP-PRO-GFP cells, GFP and RFP fluorescence ratio, overnight; inhibition, % at 20 µM; actives 10% (n = 200);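 active = inhibition of at least 50% in the primary cell screen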
Active calls of the source: *; i = inactive; · = not tested or not shown; + = active, no number. Rows were chosen to be rich in hits. Some 2.2% of all compounds tested hit in one or more screens of this group.

SMILES	MT1-MMP act inh	SKN-1 inh	Tn7 DDE FP	Neddylation inh	DDE Tn6 FP inh	proKLK7 act	MT1-MMP act val
C=CCNc1nc(C(=O)OCC(=O)Nc2cccc(SC)c2)cs1	1	18	7	i	3	0	·
O=C(NCc1ccco1)c1cccn2c(=O)c3sccc3nc12	-6	24	5	+	6	2	·
CCOC(=O)CCc1c(C)c2ccc(O)cc2oc1=O	7	9	6	·	-8	45*	·
O=C(/C=C/c1ccc(F)cc1)NC(=S)NNC(=O)c1cnccn1	16	-3	0	+	-6	0	·
COC(=O)Cn1c(=NC(=O)c2cc(-c3cccs3)nc3ccccc23)sc2cc(S(N)(=O)=O)ccc21	-2	-6	-1	i	-1	-83	·
COc1ccc2c(C)c(CC(=O)N3CCN(C(=O)C4COc5ccccc5O4)CC3)c(=O)oc2c1 (stereo unspecified)	2	-14	-1	·	7	3	·
O=C(CN1CCCC1)Nc1sc2c(c1C(=O)Nc1ccc(Br)cc1)CCC2	-4	38*	2	i	1	0	·
CN(C)c1ccc(C=c2c3ccccc3n3c2c2c([n+]3C)CCCC2)cc1	82*	28	12	i	0	0	57*
C=CCn1c(SCC(=O)c2c(N)n(C)c(=O)n(C)c2=O)nnc1-c1ccoc1C	-2	35*	-3	i	9	0	·
O=C(Nc1nccs1)c1ccc(Cl)cc1[N+](=O)[O-]	-9	14	8	i	-3	1	·
Cc1c(C)n(C)c2ccc(C(=O)NCCc3ccco3)cc12	33*	79	-8	i	11	0	4
COc1ccc(-c2c(C)oc3c(CN4CCOCC4)c(O)ccc3c2=O)cc1OC	-2	4	4	·	-4	12	·
Cc1ccc(S(=O)(=O)/N=C2\C=C(NS(=O)(=O)c3ccccc3)C(=O)c3ccccc32)c(C)c1	39*	-14	8	i	4	0	29
CN(C)c1ccc(/C=N/NC(=O)c2ccc3c(c2)OCCO3)cc1	-3	1	-6	+	1	1	·
CCCCOc1cccc(-c2cc(C(=O)NNC(=S)NCC)c3ccccc3n2)c1	39*	12	-5	i	5	0	6
COc1ccc(CNC(=O)C(c2ccco2)N(C(=O)c2snc(C(N)=O)c2N)c2ccccc2OC)cc1 (stereo unspecified)	-3	6	1	+	-2	0	·
Cc1ccc2c(c1)C(C)(C)[C@]1(C)NC(=O)CCN21	35*	32	2	i	4	-1	5
CC(C)S(=O)(=O)C1=NSC2=NC(=O)/C(=C\c3ccc(-c4ccccc4)o3)C(=N)N21	-15	11	2	+	-5	1	·
NC(=O)C1CCCN(C(=O)NC2CCCCC2)C1 (stereo unspecified)	1	40*	-9	i	-5	1	·
CCn1cc(S(=O)(=O)NCc2ccccc2Br)cn1	-1	-8	0	i	5	0	·
COc1ccc(-c2csc3ncnc(N4CCN(c5ccccc5O)CC4)c23)cc1	-7	0	·	i	·	·	·
COc1[nH]c(/N=C/c2ccccc2)c(C#N)c1C#N	-86	39	6	i	38*	1	·
Nc1nc(-c2ccc(Cl)cc2)c(N=Nc2ccc(S(=O)(=O)N3CCOCC3)cc2)s1	57*	25	2	i	9	0	55*
COc1ccc(CCC(=O)NC2=NCCS2)cc1OC	-6	2	-8	i	-3	0	·
Cc1cc(Cl)ccc1NC(=O)CN1CCC(C(O)(c2ccccc2)c2ccccc2)CC1	-21	12	3	i	1	0	·
SMILES	MT1-MMP act inh	SKN-1 inh	Tn7 DDE FP	Neddylation inh	DDE Tn6 FP inh	proKLK7 act	MT1-MMP act val
COc1ccc(OCC(=O)NNc2c3ccccc3nc3ccccc23)cc1	35*	-21	0	i	8	5	32
O=C(NC1CCCCC1)c1ccc2ccccc2c1O	5	12	2	·	6	-3	·
CC1CC(C)CN(C(=O)c2ccc3c(c2NCCO)C(=O)c2ccccc2C3=O)C1 (stereo unspecified)	60*	36*	-3	i	4	0	45
CCOC(=O)c1c(C)[nH]c(C(=O)OC/C(O)=C(\C#N)c2nc3ccccc3[nH]2)c1C	-15	11	·	i	·	·	·
CCOC(=O)c1c(NC(=O)COC(=O)c2cnccn2)sc(C)c1C	5	18	1	i	-8	0	·
O=[N+]([O-])c1cc(S(=O)(=O)N2CCCC2)ccc1N/N=C/c1ccncc1	6	8	-2	i	-2	0	·
COc1cc(S(=O)(=O)N2CCN(c3ccccc3F)CC2)ccc1Cl	-3	1	-8	i	5	1	·
COC(=O)c1noc(C)c1-c1ccnn1C(=O)c1ccc(C)cc1	-2	14	-1	i	-3	0	·
CN(CC(=O)Nc1ccccc1Br)C(=O)c1ccccc1Sc1ccccc1C#N	-4	-3	4	i	-3	0	·
N#Cc1nc(N2CCOCC2)nc(N2CCOCC2)n1	2	36*	8	i	5	0	·
CNc1cncc(-c2c(OC)cccc2OC)n1	-2	6	1	·	-6	12	·
O=C(c1ccc(C(F)(F)F)cc1)N1CCN(c2ccc(N3CCOCC3)nn2)CC1	0	6	-4	+	0	10	·
O=C(NC1CCCCCC1)c1ccc(CS(=O)(=O)Cc2ccccc2F)o1	1	1	-5	i	4	0	·
O=C(NNc1c2ccccc2nc2ccccc12)c1ccccc1O	32*	9	-2	i	-3	2	39
COc1ccc2c(c1)c(=O)oc1c(C)c(OC(C)C(=O)N[C@@H](Cc3c[nH]c4ccc(O)cc34)C(=O)O)ccc12 (stereo partly specified)	2	-1	-2	+	-13	2	·
c1ccc2c(c1)OCC(CNc1ncnc3sccc13)O2 (stereo unspecified)	-5	-12	1	i	-1	0	·
CCCc1ccc(C#N)c(SC2CC(=O)N(c3ccc(OC)cc3)C2=O)n1 (stereo unspecified)	32*	1	3	i	-1	0	-1
CCCCCCc1cc2cc(-c3nnc(-c4ccccc4O)o3)c(=O)oc2cc1O	-475	57*	-6	·	1	0	·
O=C(O)CC/C(=N\Nc1ccccc1[N+](=O)[O-])c1cccs1	35*	8	·	i	·	·	25
